Screening results: PubChem BioAssay, several laboratories
PP5 primary – PP5 phosphatase inhibitors, primary screen, biochemical, fluorescence; Serine/threonine-protein phosphatase 5 (Homo sapiens), P53041; purified PP5c, OMFP substrate fluorescence; inhibition, % at 6.7 µM; 320,000 compounds, 0.18% hits;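 active = inhibition above the campaign's mean inhibition across all tested compounds plus 3 SD, cut at about 9.5% in these data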
NadD block – inhibitors of S. aureus NadD, primary screen, biochemical, colorimetric, uHTS; Nicotinate-nucleotide adenylyltransferase NadD (Staphylococcus aureus N315); purified NadD enzyme, colorimetric absorbance read-out; inhibition, % at 20 µM; 360,000 compounds, 0.78% hits; AID 602399, 2012; in the data active = inhibition above about 26%
CTSL1 counter – Fasciola hepatica cathepsin L1 inhibitors, primary screen, counter-screen for PFM18AAP inhibitor project, biochemical, QFRET, fluorogenic peptide substrate | recombinant F. hepatica cathepsin L1, Z-Leu-Arg-MCA fluorescence | inhibition, % at 5.96 µM | 300,000 compounds, 0.49% hits;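 active = inhibition above the mean of all tested compounds plus 3 SD, set per screening campaign, cut at about 17% in these data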
HCV core dimer – inhibitors of HCV core protein dimerization, primary screen, biochemical, TR-FRET, high-throughput. inhibition, % at 5 µM. AID 1899, 2009. TR-FRET GST/Flag-core106 dimerization, 1536-well. 300,000 compounds, 0.33% hits;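 active = inhibition above the mean of all tested compounds plus 3 SD, set per screening campaign, cut at about 45% in these data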
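Test system: GST/Flag-tagged HCV core106 proteins; Medium: KF-containing HEPES buffer, pH 7.45, DTT, CHAPS, BSA; Times: compound-protein-antibody incubation 4 h at 22.5 °C; Detection: TR-FRET 671 and 617 nm emission; Benchmarks: wells lacking GST-core106 and wells with excess unlabelled core106.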
PP1 inh – PP1-alpha phosphatase inhibitors, primary screen, counter-screen for PP5 inhibitor project, biochemical, fluorescence, OMFP substrate, single point; purified PP1alpha; inhibition, % at 6.7 µM; 320,000 compounds, 0.9% hits; AID 2235, 2010;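 active = inhibition above the mean inhibition of all tested compounds plus 3 SD, computed separately for each screening campaign, cut at about 15% in these data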
Target sequence (P62136 whole entry, looked up): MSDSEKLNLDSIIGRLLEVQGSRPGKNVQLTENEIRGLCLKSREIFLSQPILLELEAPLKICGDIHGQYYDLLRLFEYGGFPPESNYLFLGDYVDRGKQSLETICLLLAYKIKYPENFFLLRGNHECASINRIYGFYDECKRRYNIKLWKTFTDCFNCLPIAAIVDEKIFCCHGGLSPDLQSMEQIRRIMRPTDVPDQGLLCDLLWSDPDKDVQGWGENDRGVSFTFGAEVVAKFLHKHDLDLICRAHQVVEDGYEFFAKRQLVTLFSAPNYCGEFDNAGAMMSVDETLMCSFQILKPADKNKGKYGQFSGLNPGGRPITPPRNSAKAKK
Myeloid diff 2 – induction of myeloid progenitor differentiation, primary screen, cell-based, flow cytometry, MLPCN library. AID 624256, 2012. 360,000 compounds, 1% hits. calls only at 10 µM. ER-HoxA9 myeloid progenitors, lysozyme-GFP differentiation;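 active = normalized GFP-positive differentiation at or above the plate's own cutoff, the solvent-only control mean plus 3 SD; inconclusive = no clear call, values can overlap the other calls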;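 also: cells exposed to compound for four days before flow analysis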
NadD inh conf – inhibitors of S. aureus NadD, confirmation, biochemical, colorimetric, single concentration; purified S. aureus NadD, colorimetric enzyme assay; shares compounds with NadD block; AID 624309, 2012; 2,000 compounds, 13% hits; inhibition, % at 20 µM; in the data active = inhibition mostly above about 42%, no sharp cut-off; inactive = mostly below about 42%
Myeloid diff – inducers of myeloid progenitor differentiation, confirmation, cell-based, GFP/Mac1 flow cytometry, cherry pick 01. shares compounds with Myeloid diff 2. 2,300 compounds, 2% hits. ER-HoxA9 myeloid progenitors, GFP/Mac1 double-positive flow. calls only. AID 651706, 2012;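 active = share of green or green-and-red cells above 9 and 9% in run 1 or 4 and 3% in run 2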
GFP autofluor – flagged as fluorescent in myeloid differentiation counter-screen; shares compounds with Myeloid diff 2; ER-HoxA9 myeloid progenitors, no estrogen, GFP autofluorescence flow cytometry; vehicle wells 0%, positive control 100%; fluorescence response, % (no concentration beside the values); 2,300 compounds, 7.4% hits;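 active = over 5% cells positive for green fluorescent reporter, or over 2% positive for both it and APC stain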
A number is an active result; . = inactive; ? = inconclusive; / = no result given; + = active, no number. A selection: hits, their analogues and other compounds. The true share with any hit is near 3.1%.

SMILES	PP5 primary	NadD block	CTSL1 counter	HCV core dimer	PP1 inh	Myeloid diff 2	Myeloid diff	GFP autofluor	others
O=c1[nH]c(=S)[nH]c(O)c1/C=C1/C=c2ccccc2=N1	.	.	.	.	.	+	.	16
CC(=O)Nc1ccc([As](=O)(O)c2ccc([N+](=O)[O-])cc2)cc1	.	.	.	.	.	.	.	.
O=C(Cc1cc(=O)oc2cc(O)ccc12)NN=Cc1ccc(N(CCCl)CCCl)cc1	/	54	/	/	/	.	.	.	NadD inh conf=49
CCOC(=O)C(C)Oc1cc(C)cc2oc(=O)c3c(c12)CCCC3 (stereo unspecified)	.	.	.	.	.	.	.	.
OC(c1ccccc1)(c1ccccc1)c1ccncc1	.	.	.	.	.	+	.	.
C=CCn1c(O)c(C=NCCCOc2ccc(CC)cc2)c(=O)[nH]c1=S	.	.	.	.	.	+	.	.
Cc1nn(CC(C)C)c(Cl)c1C(=O)NC1CCCCC1	/	.	/	/	/	.	/	/
OC(c1ccccc1)(c1ccccc1)C1CCNCC1	.	.	.	.	.	.	/	/
CC12CC[C@H]3[C@@H](CCC4(O)C[C@H](O)CCC34/C=N/NC(=O)c3ccc(O)cc3)C1(O)CCC2C1=CC(=O)OC1 (stereo partly specified)	.	.	.	.	.	.	/	/
COC(=O)C1=C(c2ccc3ccccc3c2)C[C@@H]2CC[C@H]1N2C(=O)NCCCOC(C)C	.	.	/	/	.	.	/	/
Cc1ccc(S(=O)(=O)N2CN3CCN(C3)C2)cc1	.	.	.	.	.	.	/	/
COCCCNP1(=O)OCC(C)([N+](=O)[O-])CO1 (stereo unspecified)	/	.	/	/	/	.	/	/
O=C1NC(=S)N(c2ccccc2)C(=O)/C1=C/c1ccco1	.	.	.	.	.	.	/	/
CCCNC(=O)N1[C@H]2CC[C@@H]1C(C(=O)OC)=C(c1ccc3ccccc3c1)C2	.	.	/	/	.	.	.	.
CCCCCn1c(=O)c(C(=O)Nc2ccccc2Cl)c(O)c2ccccc21	.	.	.	.	.	+	.	.
COC(=O)C1=C(c2ccc(OC(F)(F)F)cc2)C[C@@H]2CC[C@H]1N2C(=O)NC1CCCCC1	.	.	/	/	.	.	.	.
CCCCCCC(=O)N/N=C/c1c(O)n(C(C)CC)c(=S)[nH]c1=O (stereo unspecified)	.	.	.	.	.	.	.	.
CC12CC(=O)C3C(CCC4CC(=O)C=CC43C)C1CCC2=O (stereo unspecified)	/	.	/	/	/	?	/	/
C=C1C(C)C2C(Cc3ccccc3)NC(=O)C23OC(=O)/C=C/C(O)CCCC(C)C/C=C/C3C1O (stereo unspecified)	/	.	/	/	/	/	/	/
COC(=O)C1=C(c2ccc(C(C)=O)cc2)C[C@@H]2CC[C@H]1N2C(=O)NCc1ccc(C(F)(F)F)cc1	.	.	/	/	.	.	/	/
O=C(/C=C/c1ccccc1)c1c(O)n(CCc2ccccc2)c(=O)[nH]c1=O	.	.	.	.	.	+	.	.
CC1CCCC(NC(=O)COC(=O)c2cn(C)c3ccccc23)C1C (stereo unspecified)	.	.	/	/	.	.	/	/
C(#CCN1CCCC1)CN1CCCC1	/	.	/	/	/	.	/	/
CC12CCC(=O)C=C1CCC1C2CCC2(C)C1CCC2(O)CC#N (stereo unspecified)	/	.	/	/	/	.	/	/
CN(C)C(=O)Oc1ccc([N+](=O)[O-])cc1	.	.	.	.	.	.	/	/
SMILES	PP5 primary	NadD block	CTSL1 counter	HCV core dimer	PP1 inh	Myeloid diff 2	Myeloid diff	GFP autofluor	others
C1=C(c2c[nH]c3ccccc23)CCN(Cc2ccccc2)C1	.	.	.	.	.	?	/	/
COc1ccc(CC(=O)N2CCN(C)CC2)cc1	.	.	.	.	.	.	.	.
CCOC(=O)c1c(NC(=O)c2c(N)n(CCCOC)c3nc4ccccc4nc23)sc2c1CCCC2	.	.	.	.	.	.	.	.
O=C1NC(=O)N(Cc2ccccc2)C(=O)/C1=C/C=C/c1ccco1	.	.	.	.	.	.	.	.
O=C(NC(Oc1ccccc1)C(Cl)(Cl)Cl)c1ccccc1 (stereo unspecified)	.	.	.	.	.	.	/	/
CC(=O)c1ccc(OC(NC(=O)c2ccco2)C(Cl)(Cl)Cl)cc1 (stereo unspecified)	.	.	.	.	.	+	.	.
COC(=O)C1=C(c2cc3ccccc3s2)C[C@@H]2CC[C@H]1N2C(=O)N1CCOCC1	.	.	.	.	.	.	.	.
Cc1nc2ccc(Cl)cc2c(=O)n1-c1cccc(Cl)c1	.	.	.	.	.	.	/	/
CC(C)CCn1c(=O)c(C(=O)Nc2ccccc2S(N)(=O)=O)c(O)c2ccccc21	.	49	.	.	.	.	.	8.6	NadD inh conf=.
Cc1ccccc1C1=NCC(=O)N(CC(=O)NCc2ccco2)c2sc3c(c21)CCCC3	.	.	.	.	.	.	.	.
O=C(/C=C/c1ccc2c(c1)OCO2)c1c(O)n(CCc2ccccc2)c(=O)[nH]c1=O	.	.	.	.	.	.	/	/
CCCCn1c(=O)c(C(=O)Nc2cccc(C)c2)c(O)c2ccccc21	.	.	.	.	.	.	/	/
N[C@@H](CCl)C(=O)O	.	.	.	.	.	.	/	/
Cn1ccnc1P(=S)(c1nccn1C)c1nccn1C	.	.	.	.	.	+	.	.
CC(OC(=O)c1cn(C)c2ccccc12)C(=O)N1CCCC1 (stereo unspecified)	.	.	/	/	.	.	/	/
COc1ccc(CN2C(=O)NC(=O)/C(=C\c3ccco3)C2=O)cc1	.	.	.	.	.	.	/	/
COc1ccc(C(=O)N2CCC3(CC2)OCCO3)cc1	.	.	.	.	.	.	/	/
